The source of these data is ChEMBL document CHEMBL4334543, “Scaffold Hopping-Driven Optimization of 4-(Quinazolin-4-yl)-3,4-dihydroquinoxalin-2(1H)-ones as Novel Tubulin Inhibitors” (ACS Med Chem Lett, 2020).

SMILES strings stand for the structures. Values after ≈ are worked out from the molar mass of the structure shown. Active and inactive are the calls of the source. The calls are words filed in the database; no cut-off is given here.

Data set [1] can be described thus: Antiproliferative activity against human KBVIN cells assessed as reduction in cell viability incubated for 72 hrs by SRB assay. In kind it is functional. A digest of the protocol:
(§1)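 Sulforhodamine B assay across a human tumor cell line panel, with CA-4 run in parallel as positive control. GI50 is the concentration giving 50% growth inhibition, read from dose–response curves. Values are mean ± SD of at least three independent experiments.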
In general terms: Sulforhodamine B stains cellular protein and so reports cell mass.

In data set [2] the test system is MCF7. The data set is described as follows: Antiproliferative activity against human MCF7 cells assessed as reduction in cell viability incubated for 72 hrs by SRB assay. In kind it is functional. Particulars: MCF7, 72 h. Summed up: as §1
Data set [3] has as its system MDA-MB-231. As to the kind of experiment: Cell cycle arrest in human MDA-MB-231 cells assessed as increase in accumulation of G2/M phase at 3 times of antiproliferative IC50 incubated for 24 hrs by propidium iodide based flow cytometry. In kind it is functional. Summed up: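 Cells were fixed in EtOH, stained with propidium iodide in the presence of RNase, and analysed by flow cytometry. Cell count was plotted against linear PI fluorescence.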

Data set [4] relates to MDA-MB-231. As to the kind of experiment: Antiproliferative activity against human MDA-MB-231 cells assessed as reduction in cell viability incubated for 72 hrs by SRB assay. In kind it is functional. The conditions noted are these: MDA-MB-231, 72 h. Summed up:
as §1

Data set [5] relates to KB. As to the kind of experiment: Antiproliferative activity against human KB cells assessed as reduction in cell viability incubated for 72 hrs by SRB assay. In kind it is functional. Summed up: as §1
In data set [6] the test system is A549. The data set is described as follows: Antiproliferative activity against human A549 cells assessed as reduction in cell viability incubated for 72 hrs by SRB assay. The conditions noted are these: A549, 72 h. In kind it is functional. A digest of the protocol:
as §1

Data set [7] can be described thus: Lipophilicity, logP of compound incubated for 24 hrs with stirrer and measured after overnight by HPLC-UV analysis. In kind it is physicochemical.
Data set [8] can be described thus: Solubility of compound at pH 7.4 incubated for 4 hrs by HPLC-UV analysis. In kind it is physicochemical. Particulars: buffer.
For data set [9], the system named is MDA-MB-231. The data set is described as follows: Inhibition of tubulin polymerization in human MDA-MB-231 cells at 3 times of antiproliferative IC50 incubated for 24 hrs by DAPI staining based confocal fluorescence microscopy. In kind it is functional, cell-based. Summed up: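 Cells were fixed in 4% PFA/PBS, immunostained for α-tubulin and counterstained with DAPI. Microtubule networks were imaged by confocal fluorescence microscopy as projections of 15–20 confocal images.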

Data set [10] is described as follows: Potency index, ratio of GI50 of paclitaxel to GI50 of compound for antiproliferative activity against human KBVIN cells assessed as reduction in cell viability incubated for 72 hrs by SRB assay. In kind it is functional.

For `COc1ccc2c(c1)NC(=O)CN2c1ncnc2ncccc12`, the GI50 in [1] was 650 nM; in [2] it was 1200 nM; in data set [4], 2290 nM; in data set [5], 480 nM; in [6], 566 nM. In addition, the result in [3] was Active.

For `COc1ccc2c(c1)NC(=O)CCCN2c1nc(C)nc2ccccc12`, the GI50 in data set [1] is 5560 nM; in [2], 10500 nM; in data set [4], 9700 nM; in data set [5] it was 5700 nM; in data set [6], 5900 nM.

Regarding `CNc1nc(N2CC(=O)Nc3cc(OC)ccc32)c2cc(OC)c(OC)cc2n1`, the concentration for 50% growth inhibition (GI50) is 506 nM in data set [1]; 84 nM in [2]; 74 nM in [4]; 51 nM in [5]; 54 nM in [6]. Besides, the result in [3] was Active.

On to `COc1ccc2c(c1)NC(=O)CCN2c1nc(C)nc2ccccc12`, for which the GI50 in data set [1] stood at 696 nM; in data set [2] it was 933 nM; in data set [4], 95 nM; in data set [5], 725 nM; in data set [6], 838 nM. Further, the outcome in [3] was Active.

On to `COc1ccc2c(c1)NC(=O)CN2c1nccc2nccnc12`, for which the concentration for 50% growth inhibition (GI50) in data set [1] was 638 nM; in [2], 908 nM; in [4], 915 nM; in [5], 777 nM; in data set [6] it was 617 nM.

In the case of `COc1ccc2c(c1)NC(=O)CN2c1nc(Cl)nc2cc(OC)c(OC)cc12`, the GI50 in [1] is 65 nM; in [2] it was 82 nM; in data set [4], 76 nM; in [5] it was 45 nM; in data set [6], 50 nM. For the same compound, the result in data set [3] was Active.

In data set [7], `COc1ccc2c(c1)NC(=O)CN2c1cc(C)nc2ccccc12` came in with a logP at 24 h of 2.96. Besides, in data set [8], the solubility at 4 h is 10.9 µg/mL (≈ 34.1 µM). Further, the GI50 in data set [1] came out at 4.8 nM; in data set [4], 8 nM; in data set [5], 4.6 nM; in [6], 5.4 nM. In addition, in data set [9], the inhibition result is “Active”. In data set [3], the outcome was Active. Besides, the RatioGI50 in data set [10] is given as 340.

For the compound `COc1ccc2c(c1)NC(=O)CCCCN2c1nc(C)nc2ccccc12`, the 50% growth inhibitory concentration (GI50) in data set [1], in data set [2], in data set [4], in data set [5] and in data set [6] was above 10000 nM in each case.

For `CC(=O)O[C@H]1C(=O)[C@@]2(C)[C@H]([C@H](OC(=O)c3ccccc3)[C@]3(O)C[C@H](OC(=O)[C@H](O)[C@@H](NC(=O)c4ccccc4)c4ccccc4)C(C)=C1C3(C)C)[C@]1(OC(C)=O)CO[C@@H]1C[C@@H]2O` [PACLITAXEL], the 50% growth inhibitory concentration (GI50) in data set [1] was 1960 nM; in [2] it was 8.3 nM; in [4], 5.2 nM; in data set [5] it was 4.1 nM; in data set [6], 2.4 nM.

`COc1ccc2c(c1)NC(=O)CN2c1nccc2c1NC=CN2`: the GI50 in [1], in [2], in data set [4], in data set [5] and in [6] was above 40000 nM throughout.

As to `COc1ccc(/C=C\c2cc(OC)c(OC)c(OC)c2)cc1O` [COMBRETASTATIN A4], the GI50 worked out at 3.8 nM in data set [1]; 84 nM in data set [2]; 8.2 nM in data set [4]; 3.6 nM in data set [5]; 5.5 nM in data set [6]. Besides, the inhibition result in [9] was “Active”. In data set [3], the outcome was Active.

On to `COc1ccc2c(c1)C(=O)NCCN2c1nc(C)nc2ccccc12`, for which the GI50 in data set [1], in data set [2], in [4], in [5] and in data set [6] was above 2000 nM each time.

As to `COc1ccc2c(c1)NC(=O)CN2c1nc(OC)nc2cc(OC)c(OC)cc12`, the GI50 in data set [1] worked out at 919 nM; in data set [2] it was 968 nM; in data set [4], 760 nM; in data set [5], 506 nM; in data set [6] it was 544 nM. Also, the outcome in data set [3] was Active.

Take `COc1ccc2c(c1)NC(=O)CN2c1nc(NCCCO)nc2cc(OC)c(OC)cc12`: the GI50 was above 10000 nM in data set [1]; 950 nM in data set [2]; 820 nM in [4]; 516 nM in data set [5]; 997 nM in data set [6].

In the case of `COc1ccc2c(c1)NC(=O)CN2c1ncnc2ccc(Br)cc12`, the GI50 was determined as 5 nM in data set [1]; 9.4 nM in data set [2]; 9.6 nM in data set [4]; 5 nM in data set [5]; 5.5 nM in data set [6]. Further, the result in data set [3] was Active. In data set [10], the RatioGI50 turned out to be 340.

On to `COc1ccc2c(c1)NC(=O)CN2c1nc(Cl)nc2cccnc12`, for which the GI50 stood at 5.7 nM in [1]; 8.4 nM in data set [2]; 7.7 nM in [4]; 5.6 nM in [5]; 5.3 nM in [6]. Further, the outcome in data set [3] was Active. The RatioGI50 in [10] is 340.

As a reminder, the GI50 is the concentration giving 50% growth inhibition. In general, logP refers to the decadic logarithm of the partition coefficient of the neutral form, usually between octanol and water. By solubility is commonly meant the dissolved amount per volume that the medium holds. Higher therefore signals much dissolved substance.
